Test results: ChEMBL document CHEMBL3822380, “Simple avarone mimetics as selective agents against multidrug resistant cancer cells” (Eur J Med Chem, 2016)
In brackets after ≈: the same amount, converted by molar mass. Activity calls are given as the source filed them.

Tests used:
Micrococcus luteus [1] = test: Antibacterial activity against Micrococcus luteus ATCC 4698 by broth microdilution method; type: functional; settings: NCTC 2665
Method in brief: (§1)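 Broth microdilution per NCCLS. Compounds dissolved in DMSO as 10 mg/mL stock, diluted in Mueller Hinton broth (bacteria) or Sabouraud dextrose broth (fungi). Amikacin served as the positive control for bacteria and nystatin for fungi.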

Clostridium sporogenes = test: Antibacterial activity against Clostridium sporogenes ATCC 19404 by broth microdilution method; type: functional; method in brief: as §1
Escherichia coli = test: Antibacterial activity against Escherichia coli ATCC 25922 by broth microdilution method; type: functional; method in brief: as §1
Proteus hauseri = test: Antibacterial activity against Proteus hauseri ATCC 13315 by broth microdilution method; type: functional; method in brief: as §1
Salmonella enteritidis = test: Antibacterial activity against Salmonella enterica subsp. enterica serovar Enteritidis ATCC 13076 by broth microdilution method; type: functional; method in brief: as §1
Pseudomonas aeruginosa = test: Antibacterial activity against Pseudomonas aeruginosa ATCC 9027 by broth microdilution method; type: functional; method in brief: as §1
Candida albicans = test: Antifungal activity against Candida albicans ATCC 10231 by broth microdilution method; type: functional; method in brief: as §1
Saccharomyces cerevisiae = test: Antifungal activity against Saccharomyces cerevisiae ATCC 9763 by broth microdilution method; type: functional; method in brief: as §1
Aspergillus brasiliensis = test: Antifungal activity against Aspergillus brasiliensis ATCC 16404 by broth microdilution method; type: functional; method in brief: as §1
NCI-H460 [2] = test: Induction of apoptosis in human NCI-H460 cells assessed as live cells at 25 uM after 72 hrs by annexin-V/propidium iodide staining-based flow cytometric analysis (reference value: 98.3%); type: functional
NCI-H460 [3] = test: Induction of apoptosis in human NCI-H460 cells assessed as early apoptotic cells at 25 uM after 72 hrs by annexin-V/propidium iodide staining-based flow cytometric analysis (reference value: 0.3%); type: functional
NCI-H460 [4] = test: Induction of apoptosis in human NCI-H460 cells assessed as late apoptotic/necrotic cells at 25 uM after 72 hrs by annexin-V/propidium iodide staining-based flow cytometric analysis (reference value: 0.2%); type: functional
NCI-H460 [5] = test: Induction of apoptosis in human NCI-H460 cells assessed as dead cells at 25 uM after 72 hrs by annexin-V/propidium iodide staining-based flow cytometric analysis (reference value: 1.2%); type: functional
NCI-H460 [6] = test: Induction of apoptosis in multidrug resistant human NCI-H460 cells assessed as live cells at 25 uM after 72 hrs by annexin-V/propidium iodide staining-based flow cytometric analysis (reference value: 96.4%); type: functional
NCI-H460 [7] = test: Induction of apoptosis in multidrug resistant human NCI-H460 cells assessed as early apoptotic cells at 25 uM after 72 hrs by annexin-V/propidium iodide staining-based flow cytometric analysis (reference value: 1.1%); type: functional
NCI-H460 [8] = test: Induction of apoptosis in multidrug resistant human NCI-H460 cells assessed as late apoptotic/necrotic cells at 25 uM after 72 hrs by annexin-V/propidium iodide staining-based flow cytometric analysis (reference value: 1%); type: functional
NCI-H460 [9] = test: Induction of apoptosis in multidrug resistant human NCI-H460 cells assessed as dead cells at 25 uM after 72 hrs by annexin-V/propidium iodide staining-based flow cytometric analysis (reference value: 1.5%); type: functional
[10] = Induction of apoptosis in human HaCaT cells assessed as live cells at 25 uM after 72 hrs by annexin-V/propidium iodide staining-based flow cytometric analysis (reference value: 96.8%); type: cell-based; settings: read-out: Activity
HaCaT [11] = test: Induction of apoptosis in human HaCaT cells assessed as early apoptotic cells at 25 uM after 72 hrs by annexin-V/propidium iodide staining-based flow cytometric analysis (reference value: 0.2%); type: cell-based
HaCaT [12] = test: Induction of apoptosis in human HaCaT cells assessed as late apoptotic/necrotic cells at 25 uM after 72 hrs by annexin-V/propidium iodide staining-based flow cytometric analysis (reference value: 0.2%); type: cell-based
HaCaT [13] = test: Induction of apoptosis in human HaCaT cells assessed as dead cells at 25 uM after 72 hrs by annexin-V/propidium iodide staining-based flow cytometric analysis (reference value: 2.8%); type: cell-based
Kocuria rhizophila = test: Antibacterial activity against Kocuria rhizophila ATCC 9341 by broth microdilution method; type: functional; settings: DC2201; method in brief: as §1
NCI-H460 [14] = test: Cytotoxicity against human NCI-H460 cells after 72 hrs by MTT assay; type: functional, cell-based; settings: NCI-H460, 72 h
Method in brief: (§2)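 Seeding in 96-well plates at 1000 (NCI-H460), 2000 (NCI-H460/R) or 4000 (HaCaT) cells/well, treated after 24 h for 72 h. MTT at 0.4 mg/mL final, 4 h at 37 °C. Formazan dissolved in DMSO, absorbance read at 540 nm. Inhibition % = (1 − A treated/A untreated)×100. IC30 and IC50 obtained by linear regression.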

NCI-H460 [15] = test: Cytotoxicity against multidrug resistant human NCI-H460 cells after 72 hrs by MTT assay; type: functional, cell-based; settings: NCI-H460, 72 h; method in brief: as §2
HaCaT [16] = test: Cytotoxicity against human HaCaT cells after 72 hrs by MTT assay; type: cell-based; settings: for IC50: Homo sapiens, HaCaT; for IC30: human, hacat; method in brief: as §2
[17] = Selectivity ratio of IC30/IC50 for human HaCaT cells to IC30/IC50 for human NCI-H460 cells; type: ADME, cell-based; settings: HaCaT cells versus NCI-H460 cells
Method in brief: (§3)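 Fold threshold of 1.5 used to call selectivity to cancer cells, resistance, or selectivity to MDR cells.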

[18] = Selectivity ratio of IC30/IC50 for human HaCaT cells to IC30/IC50 for multidrug resistant human NCI-H460 cells; type: ADME, cell-based; settings: HaCaT cells versus multidrug resistant NCI-H460 cells; method in brief: as §3
NCI-H460 [19] = test: Selectivity ratio of IC30/IC50 for human NCI-H460 cells to IC30/IC50 for multidrug resistant human NCI-H460 cells; type: functional; method in brief: as §3
NCI-H460 [20] = test: Induction of superoxide anion generation in human NCI-H460 cells at 25 uM after 72 hrs by DHE staining-based flow cytometric analysis relative to control; type: functional, cell-based
Method in brief: (§4)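 Seeded as for cell death (50,000 or 100,000 cells/well), treated 72 h at 25 µM, with CDDP 5 µM as control. Adherent cells trypsinized and loaded with 1 µM DHE for 30 min at 37 °C in the dark, then washed twice in PBS. Flow cytometry at ex 488/em 585 nm (FL2-H). Mean fluorescence intensity corrected for autofluorescence and compared with untreated control.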

NCI-H460 [21] = test: Induction of superoxide anion generation in multidrug resistant human NCI-H460 cells at 25 uM after 72 hrs by DHE staining-based flow cytometric analysis relative to control; type: functional, cell-based; method in brief: as §4
HaCaT [22] = test: Induction of superoxide anion generation in human HaCaT cells at 25 uM after 72 hrs by DHE staining-based flow cytometric analysis relative to control; type: cell-based; method in brief: as §4
NCI-H460 [23] = test: Induction of mitochondrial membrane potential depolarization in human NCI-H460 cells at 25 uM after 15 mins by JC1-staining-based flow cytometric analysis; type: functional, cell-based
Method in brief: (§5)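 Cells treated with 25 µM compound, with CDDP 5 µM as control. Stained with JC-1 for 15 min at 37 °C in a CO2 incubator, washed twice in assay buffer and resuspended in PBS. Flow cytometry read red aggregate (FL2-H) versus green monomer (FL1-H) fluorescence. Live cells were also imaged by fluorescence microscopy.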

NCI-H460 [24] = test: Induction of mitochondrial membrane potential depolarization in multidrug resistant human NCI-H460 cells at 25 uM after 15 mins by JC1-staining-based flow cytometric analysis; type: functional, cell-based; method in brief: as §5
HaCaT [25] = test: Induction of mitochondrial membrane potential depolarization in human HaCaT cells at 25 uM after 15 mins by JC1-staining-based flow cytometric analysis; type: cell-based; settings: 0.25 h; method in brief: as §5
Staphylococcus aureus = test: Antibacterial activity against Staphylococcus aureus ATCC 6538 by broth microdilution method; type: functional; method in brief: as §1
Bacillus spizizenii = test: Antibacterial activity against Bacillus subtilis ATCC 6633 by broth microdilution method; type: functional; method in brief: as §1
Micrococcus luteus [26] = test: Antibacterial activity against Micrococcus luteus ATCC 10240 by broth microdilution method; type: functional; method in brief: as §1
NCI-H460 [27] = test: Resistance index, ratio of IC30/IC50 for multidrug resistant human NCI-H460 cells to IC30/IC50 for human NCI-H460 cells; type: functional; method in brief: as §3

Structure (SMILES) | MIC (Micrococcus luteus [1]) | MIC (Clostridium sporogenes) | MIC (Escherichia coli) | MIC (Proteus hauseri) | MIC (Salmonella enteritidis) | MIC (Pseudomonas aeruginosa) | MIC (Candida albicans) | MIC (Saccharomyces cerevisiae) | MIC (Aspergillus brasiliensis) | MIC (Kocuria rhizophila) | IC30 (NCI-H460 [14]) | IC50 (NCI-H460 [14]) | IC30 (NCI-H460 [15]) | IC50 (NCI-H460 [15]) | IC50 (HaCaT [16]) | IC30 (HaCaT [16]) | selectivity ratio [17] | selectivity ratio [18] | MIC (Staphylococcus aureus) | MIC (Bacillus spizizenii) | other results
CC(C)(C)C1=CC(=O)C=C(NCCc2ccccc2)C1=O | 2210 µM (≈ 626 µg/mL) | 4420 µM (≈ 1250 µg/mL) | 9 µM (≈ 2.55 µg/mL) | 17700 µM (≈ 5010 µg/mL) | 4420 µM (≈ 1250 µg/mL) | 4420 µM (≈ 1250 µg/mL) | 34 µM (≈ 9.63 µg/mL) | 34 µM (≈ 9.63 µg/mL) | 1110 µM (≈ 313 µg/mL) | 17700 µM (≈ 5010 µg/mL) | 7 µM | 14 µM | 3 µM | 6 µM | 23 µM | 19 µM | ≤ 1.5 | ≤ 1.5 | 9 µM (≈ 2.55 µg/mL) | 4420 µM (≈ 1250 µg/mL) | Activity (NCI-H460 [2]): 66.1%; Activity (NCI-H460 [3]): 2.4%; Activity (NCI-H460 [4]): 9.5%; Activity (NCI-H460 [5]): 22%; Activity (NCI-H460 [6]): 45.9%; Activity (NCI-H460 [7]): 2%; Activity (NCI-H460 [8]): 11.8%; Activity (NCI-H460 [9]): 40.3%; viability at 72 h, 25 µM [10]: 74.8%; Activity (HaCaT [11]): 4.1%; Activity (HaCaT [12]): 6.9%; Activity (HaCaT [13]): 14.2%; selectivity ratio (NCI-H460 [19]): <=1.5; Activity (NCI-H460 [20]): inactive; Activity (NCI-H460 [21]): Active; Activity (HaCaT [22]): Non-toxic; Activity (NCI-H460 [23]): Active; Activity (NCI-H460 [24]): Active; Activity (HaCaT [25]): Non-toxic; MIC (Micrococcus luteus [26]): 34 µM (≈ 9.63 µg/mL)
CCCCNC1=CC(=O)C(C(C)(C)C)=CC1=O | 2470 µM (≈ 581 µg/mL) | 1240 µM (≈ 291 µg/mL) | 19 µM (≈ 4.47 µg/mL) | 1240 µM (≈ 291 µg/mL) | 620 µM (≈ 146 µg/mL) | 620 µM (≈ 146 µg/mL) | 77 µM (≈ 18.1 µg/mL) | 154 µM (≈ 36.2 µg/mL) | 2460 µM (≈ 580 µg/mL) | 2470 µM (≈ 581 µg/mL) | 5 µM | 36 µM | 19 µM | 72 µM | > 100 µM | 50 µM | ≤ 1.5 | ≤ 1.5 | 38 µM (≈ 8.94 µg/mL) | 1240 µM (≈ 291 µg/mL) | Ratio (NCI-H460 [27]): <=1.5; MIC (Micrococcus luteus [26]): 38 µM (≈ 8.94 µg/mL)
